Experimental data as given in PubChem BioAssay AID449761 (Broad Institute, 2010).
Results filed as inconclusive are left out. The source made the active and inactive calls.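 The calls were made as follows: active = compounds raising caspase signal with fitted AC50 no more than tenfold above the top tested dose; inconclusive = flat curve at 30 to 70% activity, or unusable fit; inactive = the rest.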

What follows are compounds tested on MEF WT non-primed, caspase-Glo luminescence, 3 h (assay: caspase activity of non-primed cells – cell-based, caspase-Glo luminescence, 3 h, counter-screen for Bcl2-A1 inhibitor project, dose response (AID 449761)).
Method in brief: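 Incubation: 3 h compound at 37 °C, 1 h reagent at RT / System: Non-primed wild-type MEF cells / Signal: CaspaseGlo luminescence, reagent diluted 1:1 in 50 mM HEPES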

Row | Compound | AC50
1 | Oc1[nH]c2ccc(Br)cc2c1N=NC(=S)Nc1ccc(F)cc1 | > 35 µM (inactive)
2 | CCCCC1CCC(C(=O)N(CC(C)C)c2c(N)n(Cc3ccccc3)c(=O)[nH]c2=O)CC1 (stereo not given) | 8 µM
3 | Cc1ccc2c(c1)C(=O)C(=O)N2Cc1ccc(Br)cc1 | > 35 µM (inactive)
4 | COc1ccc(-c2ccc3c(c2)S(=O)(=O)c2cccc(C(=O)NC[C@@H]4CCCO4)c2C3=O)cc1OC | > 35 µM (inactive)
5 | O=C(NCc1ccccc1Cl)c1cccc2c1C(=O)c1ccc(-c3ccc(OC(F)(F)F)cc3)cc1S2(=O)=O | > 35 µM (inactive)
6 | CCS(=O)(=O)c1ncc(Cl)c(C(=O)Nc2ccc(S(=O)(=O)N3CCC(C)CC3)cc2)n1 | > 35 µM (inactive)
7 | COc1ccc(-c2nc(NC(=O)c3n[nH]c(=O)c4ccccc34)sc2C)cc1 | > 35 µM (inactive)
8 | C=C1/C=C(\C)[C@](C)(O)C[C@H](O)CC(=O)[C@H](O)[C@@H](O)[C@H](C)C[C@H](C)OC(=O)/C(C)=C/CC/C=C/[C@@H]2O[C@H]2C[C@H](C)C1 | > 35 µM (inactive)
9 | Cc1ccc(CS(=O)(=O)c2ncc(Cl)c(C(=O)Nc3nnc(C(C)C)s3)n2)cc1 | > 35 µM (inactive)
10 | Cc1ccc(Sc2c([N+](=O)[O-])c(=O)n(C)c3ccccc23)cc1 | > 35 µM (inactive)
11 | COc1ccc(NC(=O)c2cccc3c2C(=O)c2ccc(-c4ccc(F)cc4OCc4ccccc4)cc2S3(=O)=O)cc1 | > 35 µM (inactive)
12 | Cc1ccc(C=C2C(Cl)=C(Cl)C(Cl)=C2Cl)cc1 | 5.72 µM
13 | O=C(NC[C@H]1CCCO1)c1cccc2c1C(=O)c1ccc(-c3ccc(F)cc3OCc3ccccc3)cc1S2(=O)=O | > 35 µM (inactive)
14 | COc1ccccc1-c1cc(C(F)(F)F)nc(S(=O)(=O)CCCC(=O)NC(C)C)n1 | 25.8 µM
15 | O=C(c1ccc(COc2ccc3ccccc3c2)o1)N1N=C(C(F)F)CC1(O)C(F)F (stereo not given) | > 35 µM (inactive)
